Reference: ChEMBL document CHEMBL3227917, “Structure-activity relationships of dimeric Catharanthus alkaloids. 2. Experimental antitumor activities of N-substituted deacetylvinblastine amide (vindesine) sulfates” (J Med Chem, 1979)

Key:
Mus musculus [1] = assay: Toxicity in C57BL/6 mouse allografted with mouse B16 cells assessed as animal death at 1.20 mg/kg, ip administered on days 1,5 and 9; type: organism-based; set-up: dose 1.2 mg/kg, route intraperitoneal; details: in vivo, 1.2 mg/kg
Method in brief: (§1)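 B16 melanoma cells (10⁶ inoculum) implanted ip in C57BL/6 mice; groups of 10. Sulfate salts unless noted, given ip on days 1, 5 and 9. Single test. Survival prolongation is expressed as percent versus controls, with survivors counted on day 60. Toxic means deaths of ≥5 of 10 animals before the first control death.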

[2] = Antitumor activity against mouse Gardner lymphosarcoma allografted in C3H mouse assessed as tumor growth inhibition at 0.20 mg/kg, ip administered daily for 8 to 10 days; type: functional; details: route intraperitoneal, read-out: TGI
Method in brief: (§2)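 Gardner lymphosarcoma in C3H mice; sulfate salts unless noted, given ip daily for 8–10 days, treatment starting 8 days after tumor implantation. Tumor growth inhibition scored as –, 0–25%; +, 26–50%; ++, 51–75%; +++, 76–100%; T, lethal to ≥5 of 10 animals per group. Average of one or more tests.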

Mus musculus [3] = assay: Toxicity in C57BL/6 mouse allografted with mouse B16 cells assessed as animal death at 0.60 mg/kg, ip administered on days 1,5 and 9; type: organism-based; set-up: dose 0.6 mg/kg, route intraperitoneal; details: in vivo, 0.6 mg/kg; method in brief: as §1
Mus musculus [4] = assay: Toxicity in C57BL/6 mouse allografted with mouse B16 cells assessed as animal death at 0.90 mg/kg, ip administered on days 1,5 and 9; type: organism-based; set-up: dose 0.9 mg/kg, route intraperitoneal; details: in vivo, 0.9 mg/kg; method in brief: as §1
[5] = Antitumor activity against mouse Gardner lymphosarcoma allografted in C3H mouse assessed as tumor growth inhibition at 0.10 mg/kg, ip administered daily for 8 to 10 days; type: functional; details: route intraperitoneal, read-out: TGI; method in brief: as §2
[6] = Antitumor activity against mouse Gardner lymphosarcoma allografted in C3H mouse assessed as tumor growth inhibition at 0.40 mg/kg, ip administered daily for 8 to 10 days; type: functional; details: route intraperitoneal, read-out: TGI; method in brief: as §2
[7] = Antitumor activity against mouse Gardner lymphosarcoma allografted in C3H mouse assessed as tumor growth inhibition at 0.25 mg/kg, ip administered daily for 8 to 10 days; type: functional; details: route intraperitoneal, read-out: TGI; method in brief: as §2
[8] = Antitumor activity against mouse Gardner lymphosarcoma allografted in C3H mouse assessed as tumor growth inhibition at 0.5 mg/kg, ip administered daily for 8 to 10 days; type: functional; details: route intraperitoneal, read-out: TGI; method in brief: as §2
[9] = Antitumor activity against mouse Gardner lymphosarcoma allografted in C3H mouse assessed as tumor growth inhibition at 0.125 mg/kg, ip administered daily for 8 to 10 days; type: functional; details: route intraperitoneal, read-out: TGI; method in brief: as §2
P388/VCR [10] = assay: Antitumor activity against mouse P388/VCR cells allografted in CD2F1 mouse assessed as increase in host lifespan at 1.08 mg/kg, ip administered on days 1, 5 and 9; type: functional; details: route intraperitoneal
Method in brief: (§3)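 Groups of eight male CD2F1 mice bearing P388 leukemia, run at NCI. Sulfate salts given ip on days 1, 5 and 9. Read-out is percent increase in lifespan.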

[11] = Toxicity in iv dosed mouse assessed as lethality; type: organism-based; details: in vivo
CHO [12] = assay: Mitotic arrest in CHO cells assessed as increase in cell accumulation at 0.2 ug/ml; type: functional, Cricetulus griseus
Method in brief: (§4)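 Chinese hamster ovary cells in tissue culture, scored for mitotic arrest as increase in cells in mitotic arrest over control: +++, 40–50%; ++, 15–40%; +, 10–15%; ±, 7–10%; –, 3–7%. Cytotoxicity noted separately.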

P388/VCR [13] = assay: Antitumor activity against mouse P388/VCR cells allografted in CD2F1 mouse assessed as increase in host lifespan at 1.80 mg/kg, ip administered on days 1, 5 and 9; type: functional; details: dose 1.8 mg/kg; route intraperitoneal
Method in brief: (§5)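 Groups of eight male CD2F1 mice, tested at the NCI. Compounds were given as sulfate salts, dosed in mg/kg ip on days 1, 5 and 9. Activity was read as percent increase in lifespan against the leukemia line.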

Mus musculus [14] = assay: Toxicity in CD2F1 mouse allografted with mouse P388/S cells at 3.00 mg/kg, ip administered on days 1, 5 and 9; type: organism-based; set-up: dose 3 mg/kg, route intraperitoneal; details: in vivo
[15] = Antitumor activity against mouse P1534 cells allografted in DBA2 mouse assessed as tumor growth inhibition at 0.40 mg/kg, ip administered daily for 8 to 10 days; type: functional; details: route intraperitoneal, read-out: TGI
Method in brief: (§6)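 P1534(J) leukemia implanted sc in DBA2 mice; sulfate salts dosed ip daily for 8–10 days. Growth inhibition scored –, 0–25%; +, 26–50%; ++, 51–75%; +++, 76–100%; T, lethal to ≥5 of 10 animals per group. Average of one or more tests.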

Mus musculus [16] = assay: Toxicity in CD2F1 mouse allografted with mouse P388/VCR cells at 3.00 mg/kg, ip administered on days 1, 5 and 9; type: organism-based; set-up: dose 3 mg/kg, route intraperitoneal; details: in vivo
CHO [17] = assay: Mitotic arrest in CHO cells assessed as increase in cell accumulation at 0.02 ug/ml; type: functional, Cricetulus griseus; method in brief: as §4
P388/S [18] = assay: Antitumor activity against mouse P388/S cells allografted in CD2F1 mouse assessed as increase in host lifespan at 1.08 mg/kg, ip administered on days 1, 5 and 9; type: functional; details: route intraperitoneal; method in brief: as §3
P388/VCR [19] = assay: Antitumor activity against mouse P388/VCR cells allografted in CD2F1 mouse assessed as increase in host lifespan at 0.648 mg/kg, ip administered on days 1, 5 and 9; type: functional; details: route intraperitoneal; method in brief: as §3
[20] = Antitumor activity against mouse P1534 cells allografted in DBA2 mouse assessed as tumor growth inhibition at 0.20 mg/kg, ip administered daily for 8 to 10 days; type: functional; details: route intraperitoneal, read-out: TGI; method in brief: as §6
CHO [21] = assay: Mitotic arrest in CHO cells assessed as increase in cell accumulation at 0.002 ug/ml; type: functional, Cricetulus griseus; method in brief: as §4
P388/S [22] = assay: Antitumor activity against mouse P388/S cells allografted in CD2F1 mouse assessed as increase in host lifespan at 1.80 mg/kg, ip administered on days 1, 5 and 9; type: functional; details: dose 1.8 mg/kg; route intraperitoneal; method in brief: as §5
[23] = Antitumor activity against mouse P1534 cells allografted in DBA2 mouse assessed as tumor growth inhibition at 0.25 mg/kg, ip administered daily for 8 to 10 days; type: functional; details: route intraperitoneal, read-out: TGI; method in brief: as §6
P388/S [24] = assay: Antitumor activity against mouse P388/S cells allografted in CD2F1 mouse assessed as increase in host lifespan at 0.648 mg/kg, ip administered on days 1, 5 and 9; type: functional; details: route intraperitoneal; method in brief: as §3
P388/VCR [25] = assay: Antitumor activity against mouse P388/VCR cells allografted in B6D2F1 mouse assessed as increase in host lifespan at 1.20 mg/kg, ip administered on days 1, 5 and 9; type: functional; details: dose 1.2 mg/kg; route intraperitoneal
Method in brief: (§7)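 P388/VCR leukemia in groups of 10 B6D2F1 mice, run at Lilly using the cell strain received from NCI. Sulfate salts given ip on days 1, 5 and 9. Read-out is percent increase in lifespan.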

[26] = Antitumor activity against mouse P1534 cells allografted in DBA2 mouse assessed as tumor growth inhibition at 0.30 mg/kg, ip administered daily for 8 to 10 days; type: functional; details: route intraperitoneal, read-out: TGI; method in brief: as §6
P388/VCR [27] = assay: Antitumor activity against mouse P388/VCR cells allografted in B6D2F1 mouse assessed as increase in host lifespan at 0.90 mg/kg, ip administered on days 1, 5 and 9; type: functional; details: dose 0.9 mg/kg; route intraperitoneal; method in brief: as §7
P388/VCR [28] = assay: Antitumor activity against mouse P388/VCR cells allografted in B6D2F1 mouse assessed as increase in host lifespan at 0.60 mg/kg, ip administered on days 1, 5 and 9; type: functional; details: dose 0.6 mg/kg; route intraperitoneal; method in brief: as §7

## CC[C@]1(O)C[C@H]2CN(CCc3c([nH]c4ccccc34)[C@@](C(=O)OC)(c3cc4c(cc3OC)N(C)[C@H]3[C@@](O)(C(=O)NCCOC)[C@H](O)[C@]5(CC)C=CCN6CC[C@]43[C@@H]65)C2)C1.O=S(=O)(O)O
Mus musculus [1]
  Activity: Toxic
[2]
  inhibition in vivo at 0.2 mg/kg: 0%
Mus musculus [3]
  Activity: Toxic
Mus musculus [4]
  Activity: Toxic
[5]
  inhibition in vivo at 0.1 mg/kg: 0%

## CC[C@]1(O)C[C@H]2CN(CCc3c([nH]c4ccccc34)[C@@](C(=O)OC)(c3cc4c(cc3OC)N(C)[C@H]3[C@@](O)(C(=O)NCCNC(C)=O)[C@H](O)[C@]5(CC)C=CCN6CC[C@]43[C@@H]65)C2)C1
[6]
  inhibition in vivo at 0.4 mg/kg: 76%
[7]
  inhibition in vivo at 0.25 mg/kg: 76%
[2]
  inhibition in vivo at 0.2 mg/kg: 76%
[8]
  inhibition in vivo at 0.5 mg/kg: 76%
[9]
  inhibition in vivo at 0.125 mg/kg: 51%
[5]
  inhibition in vivo at 0.1 mg/kg: 76%

## CC[C@]1(O)C[C@@H]2CN(CCc3c([nH]c4ccccc34)[C@@](C(=O)OC)(c3cc4c(cc3OC)N(C)[C@H]3[C@@](O)(C(=O)OC)[C@H](OC(C)=O)[C@]5(CC)C=CCN6CC[C@]43[C@@H]65)C2)C1.O=S(=O)(O)O [VINBLASTINE SULFATE]
P388/VCR [10]
  Activity: 12%
[11]
  LD50: 10 mg/kg
CHO [12]
  Activity: 40%
P388/VCR [13]
  Activity: 17%
Mus musculus [14]
  Activity: Toxic
[15]
  inhibition in vivo at 0.4 mg/kg: 51%
Mus musculus [16]
  Activity: Toxic
CHO [17]
  Activity: 15%
P388/S [18]
  Activity: 96%
P388/VCR [19]
  Activity: 17%
[20]
  inhibition in vivo at 0.2 mg/kg: 0%
CHO [21]
  Activity: 3%
P388/S [22]
  Activity: 92%
[23]
  inhibition in vivo at 0.25 mg/kg: 0%
P388/S [24]
  Activity: 75%
P388/VCR [25]
  Activity: 10%
[26]
  inhibition in vivo at 0.3 mg/kg: 0%
P388/VCR [27]
  Activity: 9%
P388/VCR [28]
  Activity: 9%
